Legend:
HER2 (SKBR3 cells) = HER2 (SKBR3 cells) (Homo sapiens, UniProt P04626); experiment: In vitro receptor competitive binding assay; conditions: TP1623 0-500 nmol/L, 30 minutes at 4°C, then tracer 2 h at 4°C
Summary of the method: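 SKBR3 cells at 2–4 × 10^4/well were seeded the day before. Unlabelled test compound was added at 0, 1, 5, 25, 50 and 500 nmol/L final, in triplicate, for 30 min at 4°C. 99mTc tracer (462 KBq/0.1 μg) followed for 2 h at 4°C. Cells were washed three times in ice-cold PBS, trypsin-digested and gamma-counted. Count was plotted against competitor concentration.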

HER2 = conditions: cited from earlier work

Sequence	competitive inhibition of binding of 99mTc-TP1623 to HER2 (HER2 (SKBR3 cells))	affinity for HER2 (HER2)
G (D) AGG-Aba-YCFPDEEGACY-NH2 [TP1623]	could competitively inhibit the binding	–
YCFPDEEGACY	–	high affinity

— article PMC5447658 (Translational Oncology, 2017)
